ChEMBL document CHEMBL1932985, “Identification of biaryl sulfone derivatives as antagonists of the histamine H₃ receptor: discovery of (R)-1-(2-(4'-(3-methoxypropylsulfonyl)biphenyl-4-yl)ethyl)-2-methylpyrrolidine (APD916)” (Bioorg Med Chem Lett, 2012)

Legend:
Histamine H3 receptor [1] = biological target: Histamine H3 receptor (Rattus norvegicus, UniProt Q9QYN8); test: Displacement of N-[3H]-methylhistamine from histamine H3 receptor in rat cortex membranes; type: cell membranes, Membrane
hERG (KCNH2) = hERG (KCNH2) (Homo sapiens, UniProt Q12809); test: Inhibition of human ERG at 3 uM by patch-clamp assay
Sequence of hERG (KCNH2) (Q12809 whole entry): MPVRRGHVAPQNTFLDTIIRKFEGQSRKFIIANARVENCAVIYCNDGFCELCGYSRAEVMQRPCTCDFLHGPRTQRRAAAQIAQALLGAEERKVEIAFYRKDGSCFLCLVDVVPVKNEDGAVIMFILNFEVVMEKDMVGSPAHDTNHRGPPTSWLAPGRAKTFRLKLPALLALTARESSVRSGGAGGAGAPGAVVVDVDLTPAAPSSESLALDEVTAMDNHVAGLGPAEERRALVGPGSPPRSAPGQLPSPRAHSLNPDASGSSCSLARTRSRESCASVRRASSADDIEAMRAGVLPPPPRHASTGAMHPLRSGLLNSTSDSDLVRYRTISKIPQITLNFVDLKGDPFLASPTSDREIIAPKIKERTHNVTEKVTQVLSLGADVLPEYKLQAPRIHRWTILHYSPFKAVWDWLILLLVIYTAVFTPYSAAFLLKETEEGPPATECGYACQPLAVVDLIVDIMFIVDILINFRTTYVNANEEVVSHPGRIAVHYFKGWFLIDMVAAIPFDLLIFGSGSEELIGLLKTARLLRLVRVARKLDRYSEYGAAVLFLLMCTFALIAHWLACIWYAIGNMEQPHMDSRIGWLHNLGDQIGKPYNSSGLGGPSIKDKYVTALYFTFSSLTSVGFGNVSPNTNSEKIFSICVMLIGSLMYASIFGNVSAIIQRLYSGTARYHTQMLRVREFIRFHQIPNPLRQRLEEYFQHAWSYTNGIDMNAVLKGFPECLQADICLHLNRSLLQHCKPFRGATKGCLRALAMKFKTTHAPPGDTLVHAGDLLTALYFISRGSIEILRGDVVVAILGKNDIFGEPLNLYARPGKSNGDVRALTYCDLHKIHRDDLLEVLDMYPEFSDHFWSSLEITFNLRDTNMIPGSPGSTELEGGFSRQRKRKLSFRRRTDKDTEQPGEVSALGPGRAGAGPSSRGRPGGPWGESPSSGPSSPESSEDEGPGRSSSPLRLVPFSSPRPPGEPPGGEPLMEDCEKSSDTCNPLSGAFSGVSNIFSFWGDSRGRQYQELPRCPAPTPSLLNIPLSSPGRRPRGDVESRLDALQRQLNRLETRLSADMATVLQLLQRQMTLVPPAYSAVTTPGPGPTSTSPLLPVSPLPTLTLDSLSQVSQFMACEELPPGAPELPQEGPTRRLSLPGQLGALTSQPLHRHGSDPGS

[2] = biological target: Voltage-gated inwardly rectifying potassium channel KCNH2 (Homo sapiens, UniProt Q12809); test: Inhibition of human ERG by patch-clamp assay
Sequence of Voltage-gated inwardly rectifying potassium channel KCNH2 (Q12809 whole entry): as above

Rattus norvegicus [3] = test: Inhibition of RAMH-induced dipsogenia in po dosed Sprague-Dawley rat administered 30 mins prior to RAMH challenge measured up to 20 mins; type: functional; details: read-out: MED
Procedure, shortened: (§1)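 Rats given compound orally 0.5 h (or, for duration of action, at selected times up to 6 h) before RAMH 10 mg/kg SC; water consumed over 20 min measured. Screening doses 1 or 0.3 mg/kg PO, also 0.1 mg/kg; duration study at 0.6 mg/kg PO. MED = minimum dose fully inhibiting drinking; means ± SEM.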

[4] = Tmax in Sprague-Dawley rat at 3 mg/kg, po and iv by LC-MS/MS analysis; type: ADME, organism-based; set-up: dose 3 mg/kg, route oral; details: in vivo
Procedure, shortened: (§2)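 Rats were given the compound both IV and PO in a routine PK study. Tmax came from the PO arm and Vss from the IV arm.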

[5] = Cmax in Sprague-Dawley rat plasma at 3 mg/kg, po and iv by LC-MS/MS analysis; type: ADME, organism-based; set-up: dose 3 mg/kg, route oral
Procedure, shortened: (§3)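 Rat PK after IV and PO dosing; plasma Cmax, Tmax, IV half-life and Vss determined; oral bioavailability from AUCpo/AUCiv. Metabolite exposure determined after a 3 mg/kg PO parent dose.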

[6] = Half life in Sprague-Dawley rat at 3 mg/kg, iv by LC-MS/MS analysis; type: ADME, organism-based; set-up: dose 3 mg/kg, route intravenous; details: in vivo; procedure, shortened: as §3
Rattus norvegicus [7] = test: Volume of distribution at steady state in Sprague-Dawley rat at 3 mg/kg, po and iv by LC-MS/MS analysis; type: ADME, organism-based; set-up: dose 3 mg/kg, route oral; details: in vivo; procedure, shortened: as §2
[8] = Oral bioavailability in Sprague-Dawley rat at 3 mg/kg by LC-MS/MS analysis; type: ADME, organism-based; details: in vivo; procedure, shortened: as §3
[9] = Ratio of drug level in brain to plasma in Sprague-Dawley rat at 3 mg/kg, po and iv after 0.75 to 3 hrs by LC-MS/MS analysis; type: ADME, organism-based; set-up: dose 3 mg/kg, route oral; details: read-out: BPR
Procedure, shortened: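 Brain (µg/mg) and plasma (µg/mL) levels were measured after oral dosing, with three rats per time point. The b/p ratio was the mean of the nine individual ratios.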

[10] = Plasma protein binding in rat; type: ADME, cell-free; details: read-out: PPB (converted)
[11] = Plasma protein binding in human; type: ADME, cell-free; details: read-out: PPB (converted)
[12] = Drug uptake in Sprague-Dawley rat brain at 0.3 mg/kg, po after 1 hr; type: ADME, organism-based; set-up: dose 0.3 mg/kg, route oral
Procedure, shortened: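 Whole-brain concentration measured 1 h after a 0.3 mg/kg oral dose in rat, the time coinciding with the drinking measurement; expressed […].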

Rattus norvegicus [13] = test: Inhibition of RAMH-induced dipsogenia in Sprague-Dawley rat at 0.6 mg/kg, po administered 6 hrs prior to RAMH challenge measured up to 20 mins; type: functional; procedure, shortened: as §1
[14] = Tmax in mouse at 3 mg/kg, po by LC-MS/MS analysis; type: ADME, organism-based; set-up: dose 3 mg/kg, route oral; details: in vivo
[15] = Tmax in monkey at 3 mg/kg, po by LC-MS/MS analysis; type: ADME, organism-based, Macaca mulatta; set-up: dose 3 mg/kg, route oral; details: rhesus monkey, in vivo
[16] = Tmax in dog at 3 mg/kg, po by LC-MS/MS analysis; type: ADME, organism-based, Canis lupus familiaris; set-up: dose 3 mg/kg, route oral; details: in vivo
[17] = Cmax in mouse at 3 mg/kg, po by LC-MS/MS analysis; type: ADME, organism-based; set-up: dose 3 mg/kg, route oral; details: in vivo
[18] = Cmax in monkey at 3 mg/kg, po by LC-MS/MS analysis; type: ADME, organism-based, Macaca mulatta; set-up: dose 3 mg/kg, route oral; details: rhesus monkey, in vivo
[19] = Cmax in dog at 3 mg/kg, po by LC-MS/MS analysis; type: ADME, organism-based, Canis lupus familiaris; set-up: dose 3 mg/kg, route oral; details: in vivo
[20] = Half life in mouse at 3 mg/kg, po by LC-MS/MS analysis; type: ADME, organism-based; set-up: dose 3 mg/kg, route oral; details: in vivo
[21] = Half life in Sprague-Dawley rat at 3 mg/kg, po by LC-MS/MS analysis; type: ADME, organism-based; set-up: dose 3 mg/kg, route oral; details: in vivo
[22] = Half life in monkey at 3 mg/kg, po by LC-MS/MS analysis; type: ADME, organism-based, Macaca mulatta; set-up: dose 3 mg/kg, route oral; details: rhesus monkey, in vivo
[23] = Half life in dog at 3 mg/kg, po by LC-MS/MS analysis; type: ADME, organism-based, Canis lupus familiaris; set-up: dose 3 mg/kg, route oral; details: in vivo
[24] = Oral bioavailability in monkey at 3 mg/kg by LC-MS/MS analysis; type: ADME, organism-based, Macaca mulatta; details: rhesus monkey, in vivo
[25] = Oral bioavailability in dog at 3 mg/kg by LC-MS/MS analysis; type: ADME, organism-based, Canis lupus familiaris; details: in vivo
[26] = Clearance in mouse at 3 mg/kg, po by LC-MS/MS analysis; type: ADME, organism-based; set-up: dose 3 mg/kg, route oral; details: in vivo
[27] = Clearance in Sprague-Dawley rat at 3 mg/kg, po by LC-MS/MS analysis; type: ADME, organism-based; set-up: dose 3 mg/kg, route oral; details: in vivo
[28] = Clearance in monkey at 3 mg/kg, po by LC-MS/MS analysis; type: ADME, organism-based, Macaca mulatta; set-up: dose 3 mg/kg, route oral; details: rhesus monkey, in vivo
[29] = Clearance in dog at 3 mg/kg, po by LC-MS/MS analysis; type: ADME, organism-based, Canis lupus familiaris; set-up: dose 3 mg/kg, route oral; details: in vivo
Mus musculus [30] = test: Hepatic blood flow in mouse at 3 mg/kg, po by LC-MS/MS analysis; type: ADME, organism-based, Liver; set-up: dose 3 mg/kg, route oral; details: in vivo
Rattus norvegicus [31] = test: Hepatic blood flow in Sprague-Dawley rat at 3 mg/kg, po by LC-MS/MS analysis; type: ADME, organism-based, Liver; set-up: dose 3 mg/kg, route oral; details: in vivo
Rhesus monkey [32] = test: Hepatic blood flow in monkey at 3 mg/kg, po by LC-MS/MS analysis; type: ADME, organism-based, Macaca mulatta, Liver; set-up: dose 3 mg/kg, route oral; details: in vivo
Canis familiaris [33] = test: Hepatic blood flow in dog at 3 mg/kg, po by LC-MS/MS analysis; type: ADME, organism-based, Canis lupus familiaris, Liver; set-up: dose 3 mg/kg, route oral; details: in vivo
Mus musculus [34] = test: Volume of distribution at steady state in mouse at 3 mg/kg, po by LC-MS/MS analysis; type: ADME, organism-based; set-up: dose 3 mg/kg, route oral; details: in vivo
Rattus norvegicus [35] = test: Volume of distribution at steady state in Sprague-Dawley rat at 3 mg/kg, po by LC-MS/MS analysis; type: ADME, organism-based; set-up: dose 3 mg/kg, route oral; details: in vivo
Rhesus monkey [36] = test: Volume of distribution at steady state in monkey at 3 mg/kg, po by LC-MS/MS analysis; type: ADME, organism-based, Macaca mulatta; set-up: dose 3 mg/kg, route oral; details: in vivo
Canis familiaris [37] = test: Volume of distribution at steady state in dog at 3 mg/kg, po by LC-MS/MS analysis; type: ADME, organism-based, Canis lupus familiaris; set-up: dose 3 mg/kg, route oral; details: in vivo
Histamine H3 receptor [38] = biological target: T1, Histamine H3 receptor (Homo sapiens, UniProt Q9Y5N1); test: Binding affinity to human cloned histamine H3 receptor
T1 sequence (Q9Y5N1 whole entry): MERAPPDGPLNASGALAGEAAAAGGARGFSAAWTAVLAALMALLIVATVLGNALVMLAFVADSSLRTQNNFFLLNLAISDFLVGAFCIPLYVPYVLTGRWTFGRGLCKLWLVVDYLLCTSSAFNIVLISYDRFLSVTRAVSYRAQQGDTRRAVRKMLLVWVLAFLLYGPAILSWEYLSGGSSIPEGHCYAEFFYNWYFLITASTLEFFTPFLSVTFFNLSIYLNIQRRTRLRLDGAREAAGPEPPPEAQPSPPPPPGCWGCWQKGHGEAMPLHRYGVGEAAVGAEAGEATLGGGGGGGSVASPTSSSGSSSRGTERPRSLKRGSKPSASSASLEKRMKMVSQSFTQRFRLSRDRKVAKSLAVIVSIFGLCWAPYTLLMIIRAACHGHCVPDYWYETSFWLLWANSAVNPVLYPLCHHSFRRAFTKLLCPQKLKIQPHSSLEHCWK

Histamine H3 receptor [39] = biological target: T1, Histamine H3 receptor; test: Inverse agonist activity at human cloned histamine H3 receptor by [35S]GTPgammaS binding assay; type: functional
Cytochrome P450 3A4 = Cytochrome P450 3A4 (Homo sapiens, UniProt P08684); test: Inhibition of CYP3A4; type: ADME
Sequence of Cytochrome P450 3A4 (P08684 whole entry, canonical isoform): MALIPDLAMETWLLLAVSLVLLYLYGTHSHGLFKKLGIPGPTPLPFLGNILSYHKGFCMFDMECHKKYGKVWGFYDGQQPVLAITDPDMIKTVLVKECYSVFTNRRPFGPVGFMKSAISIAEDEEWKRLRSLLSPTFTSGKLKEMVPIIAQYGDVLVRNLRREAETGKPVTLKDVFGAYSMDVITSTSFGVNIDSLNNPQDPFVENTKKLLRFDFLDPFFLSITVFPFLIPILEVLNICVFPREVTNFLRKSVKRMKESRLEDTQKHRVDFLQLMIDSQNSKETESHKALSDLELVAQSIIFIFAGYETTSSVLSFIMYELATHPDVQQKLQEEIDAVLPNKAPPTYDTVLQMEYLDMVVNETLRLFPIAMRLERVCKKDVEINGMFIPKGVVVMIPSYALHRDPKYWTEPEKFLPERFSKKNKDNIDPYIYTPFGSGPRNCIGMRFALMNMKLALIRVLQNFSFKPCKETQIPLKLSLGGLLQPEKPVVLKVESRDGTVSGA
Procedure, shortened: (§4)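 Inhibition tested against five major CYP isoforms; IC50 determined.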

Cytochrome P450 1A2 = biological target: T2, Cytochrome P450 1A2 (Homo sapiens, UniProt P05177); test: Inhibition of CYP1A2; type: ADME; procedure, shortened: as §4
T2 sequence (P05177 whole entry): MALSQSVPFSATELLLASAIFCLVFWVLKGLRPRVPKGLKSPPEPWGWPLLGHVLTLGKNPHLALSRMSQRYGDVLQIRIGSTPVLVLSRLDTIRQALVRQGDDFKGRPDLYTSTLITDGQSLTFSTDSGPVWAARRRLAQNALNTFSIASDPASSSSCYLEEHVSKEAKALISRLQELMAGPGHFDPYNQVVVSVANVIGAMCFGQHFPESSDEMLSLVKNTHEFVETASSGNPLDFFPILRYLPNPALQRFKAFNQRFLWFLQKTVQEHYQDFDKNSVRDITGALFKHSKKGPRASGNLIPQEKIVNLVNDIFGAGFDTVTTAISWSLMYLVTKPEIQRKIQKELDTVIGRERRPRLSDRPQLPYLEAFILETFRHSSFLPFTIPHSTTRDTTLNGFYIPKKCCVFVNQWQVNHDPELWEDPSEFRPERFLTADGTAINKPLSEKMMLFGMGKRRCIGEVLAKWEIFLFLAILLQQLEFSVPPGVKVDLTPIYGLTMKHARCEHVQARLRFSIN

Cytochrome P450 2C9 = Cytochrome P450 2C9 (Homo sapiens, UniProt P11712); test: Inhibition of CYP2C9; type: ADME; procedure, shortened: as §4
Sequence of Cytochrome P450 2C9 (P11712 whole entry): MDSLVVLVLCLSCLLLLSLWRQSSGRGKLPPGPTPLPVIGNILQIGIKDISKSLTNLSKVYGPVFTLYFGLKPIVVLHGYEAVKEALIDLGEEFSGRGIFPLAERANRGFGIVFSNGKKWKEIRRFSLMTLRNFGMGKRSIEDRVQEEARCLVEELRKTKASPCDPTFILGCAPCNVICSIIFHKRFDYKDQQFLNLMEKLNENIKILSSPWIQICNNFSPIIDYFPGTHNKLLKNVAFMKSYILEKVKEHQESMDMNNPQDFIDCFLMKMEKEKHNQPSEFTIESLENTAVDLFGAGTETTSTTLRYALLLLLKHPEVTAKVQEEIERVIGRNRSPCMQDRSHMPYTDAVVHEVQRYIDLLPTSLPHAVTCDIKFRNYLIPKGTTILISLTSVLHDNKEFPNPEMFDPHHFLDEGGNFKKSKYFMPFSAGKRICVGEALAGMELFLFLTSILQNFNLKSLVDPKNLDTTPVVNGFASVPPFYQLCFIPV

Cytochrome P450 2C19 = Cytochrome P450 2C19 (Homo sapiens, UniProt P33261); test: Inhibition of CYP2C19; type: ADME; procedure, shortened: as §4
Sequence of Cytochrome P450 2C19 (P33261 whole entry): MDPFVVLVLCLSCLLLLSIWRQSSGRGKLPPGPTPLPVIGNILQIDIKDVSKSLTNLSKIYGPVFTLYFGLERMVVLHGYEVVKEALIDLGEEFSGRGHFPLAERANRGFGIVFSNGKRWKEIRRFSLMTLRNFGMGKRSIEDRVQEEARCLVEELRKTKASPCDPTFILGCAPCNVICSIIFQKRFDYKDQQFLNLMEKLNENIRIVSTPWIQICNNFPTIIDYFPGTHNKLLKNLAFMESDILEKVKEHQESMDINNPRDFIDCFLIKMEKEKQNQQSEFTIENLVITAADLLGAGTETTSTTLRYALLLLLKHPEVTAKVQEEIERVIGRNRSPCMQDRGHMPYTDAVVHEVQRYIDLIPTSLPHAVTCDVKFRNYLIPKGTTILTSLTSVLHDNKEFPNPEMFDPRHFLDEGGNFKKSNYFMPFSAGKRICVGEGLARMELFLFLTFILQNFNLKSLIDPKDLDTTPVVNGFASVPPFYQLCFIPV

Cytochrome P450 2D6 = Cytochrome P450 2D6 (Homo sapiens, UniProt P10635); test: Inhibition of CYP2D6; type: ADME; procedure, shortened: as §4
Sequence of Cytochrome P450 2D6 (P10635 whole entry): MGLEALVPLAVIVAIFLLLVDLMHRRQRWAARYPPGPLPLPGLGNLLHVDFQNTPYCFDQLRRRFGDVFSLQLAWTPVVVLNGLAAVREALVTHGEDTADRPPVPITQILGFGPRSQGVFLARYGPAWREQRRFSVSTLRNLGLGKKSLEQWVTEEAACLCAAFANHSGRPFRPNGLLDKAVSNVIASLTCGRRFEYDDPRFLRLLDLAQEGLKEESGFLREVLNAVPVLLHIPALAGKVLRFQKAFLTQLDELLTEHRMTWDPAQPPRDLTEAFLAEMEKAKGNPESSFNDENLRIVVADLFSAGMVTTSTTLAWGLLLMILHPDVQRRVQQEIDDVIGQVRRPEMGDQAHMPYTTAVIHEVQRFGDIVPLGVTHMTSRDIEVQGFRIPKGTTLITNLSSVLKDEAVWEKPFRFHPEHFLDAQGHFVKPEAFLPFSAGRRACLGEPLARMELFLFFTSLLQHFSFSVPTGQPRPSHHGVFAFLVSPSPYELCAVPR

Salmonella typhimurium = test: Mutagenic activity in Salmonella Typhimurium by micro-Ames assay; type: toxicity, organism-based; details: salmonella enterica subsp. enterica serovar typhimurium
[40] = Cmax in Sprague-Dawley rat at 3 mg/kg, po by LC-MS/MS analysis; type: ADME, organism-based; set-up: dose 3 mg/kg, route oral; details: in vivo; procedure, shortened: as §3
[41] = Oral bioavailability in mouse at 3 mg/kg by LC-MS/MS analysis; type: ADME, organism-based; details: in vivo
Canis lupus familiaris [42] = test: Cardiotoxicity in dog assessed as increase in mean arterial blood pressure at 10 to 30 mg/kg, po; details: in vivo
Canis lupus familiaris [43] = test: Cardiotoxicity in dog assessed as increase in mean arterial blood pressure at 10 to 30 mg/kg, po after 60 mins; details: in vivo, 1 h

COCCCS(=O)(=O)c1ccc(-c2ccc(CCN3CCC[C@H]3C)cc2)cc1
Ki (Histamine H3 receptor [1]): 0.0007 µM | inhibition at 3 µM (hERG (KCNH2)): 14% | IC50 [2]: 11 µM | minimal effective dose (Rattus norvegicus [3]): 0.3 mg/kg | Tmax [4]: 0.5 h | Cmax [5]: 104 ng/mL | half-life [6]: 1.9 h | Vdss (Rattus norvegicus [7]): 7.5 L/kg | bioavailability [8]: 27.3% | Kp [9]: 3.3 | fraction unbound [10]: 0.26 | fraction unbound [11]: 0.26 | concentration at 1 h [12]: 17 ng/g | inhibition in vivo at 0.6 mg/kg (Rattus norvegicus [13]): < 20% | Tmax [14]: 1 h | Tmax [15]: 2.3 h | Tmax [16]: 0.8 h | Cmax [17]: 80 ng/mL | Cmax [18]: 550 ng/mL | Cmax [19]: 600 ng/mL | half-life [20]: 1.5 h | half-life [21]: 1.9 h | half-life [22]: 6.9 h | half-life [23]: 5 h | bioavailability [24]: 67.5% | bioavailability [25]: 100% | CL/F [26]: 72.7 mL/min/kg | CL/F [27]: 74.3 mL/min/kg | CL/F [28]: 6.17 mL/min/kg | CL/F [29]: 13.7 mL/min/kg | QH (Mus musculus [30]): 78% | QH (Rattus norvegicus [31]): 106% | QH (Rhesus monkey [32]): 14% | QH (Canis familiaris [33]): 43% | Vdss (Mus musculus [34]): 2.54 L/kg | Vdss (Rattus norvegicus [35]): 7.54 L/kg | Vdss (Rhesus monkey [36]): 2.16 L/kg | Vdss (Canis familiaris [37]): 2.89 L/kg | Ki (Histamine H3 receptor [38]): 0.0042 µM | IC50 (Histamine H3 receptor [39]): 0.0007 µM | IC50 (Cytochrome P450 3A4): > 40 µM | IC50 (Cytochrome P450 1A2): > 40 µM | IC50 (Cytochrome P450 2C9): > 40 µM | IC50 (Cytochrome P450 2C19): > 40 µM | IC50 (Cytochrome P450 2D6): > 40 µM | Activity (Salmonella typhimurium): Non-toxic | Cmax [40]: 100 ng/mL | bioavailability [41]: 35.4% | Activity (Canis lupus familiaris [42]): Toxic | Activity (Canis lupus familiaris [43]): Non-toxic
